Results on 14 compounds are retold here after ChEMBL document CHEMBL1143371, “2-Aminoimidazoles inhibitors of TGF-beta receptor 1” (Bioorg Med Chem Lett, 2009).

The target of data set [1] is T1, TGF-beta receptor type-1 (Homo sapiens, UniProt P36897).
T1 sequence (P36897 whole entry): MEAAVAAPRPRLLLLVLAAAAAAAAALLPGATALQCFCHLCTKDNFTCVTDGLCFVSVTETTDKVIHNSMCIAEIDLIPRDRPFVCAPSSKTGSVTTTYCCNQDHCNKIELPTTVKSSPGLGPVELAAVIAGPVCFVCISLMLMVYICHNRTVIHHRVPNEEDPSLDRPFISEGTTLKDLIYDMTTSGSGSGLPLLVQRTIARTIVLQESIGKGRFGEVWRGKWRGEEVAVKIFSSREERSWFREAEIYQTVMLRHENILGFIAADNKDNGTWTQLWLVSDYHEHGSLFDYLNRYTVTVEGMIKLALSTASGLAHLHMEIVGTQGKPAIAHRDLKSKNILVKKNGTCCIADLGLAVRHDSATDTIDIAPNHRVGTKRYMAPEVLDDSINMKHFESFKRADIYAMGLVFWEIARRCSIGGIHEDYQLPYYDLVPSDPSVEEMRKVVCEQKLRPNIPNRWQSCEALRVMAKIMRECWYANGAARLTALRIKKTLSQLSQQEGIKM
Briefly: Binding affinity to human TGFBR1.

In data set [2] the target is Mitogen-activated protein kinase 14 (Homo sapiens, UniProt Q16539). Briefly: Inhibition of p38alpha.
Sequence of Mitogen-activated protein kinase 14 (Q16539 whole entry): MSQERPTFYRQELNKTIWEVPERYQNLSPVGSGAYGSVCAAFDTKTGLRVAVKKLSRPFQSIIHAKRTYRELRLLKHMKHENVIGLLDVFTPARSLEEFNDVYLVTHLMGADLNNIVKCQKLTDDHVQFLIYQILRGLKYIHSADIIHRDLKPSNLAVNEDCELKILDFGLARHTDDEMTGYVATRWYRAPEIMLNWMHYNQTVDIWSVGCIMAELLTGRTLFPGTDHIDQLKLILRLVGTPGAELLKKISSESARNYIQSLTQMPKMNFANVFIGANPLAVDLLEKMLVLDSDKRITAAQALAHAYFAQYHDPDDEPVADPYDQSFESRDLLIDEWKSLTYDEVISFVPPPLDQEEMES
Data set [3] is described as follows: Bioavailability in iv and po dosed Sprague-Dawley rat. The class given is ADME, organism-based. The settings on record: in vivo. In outline: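 Fasted male Sprague–Dawley rats were dosed iv and po. […] Depending on the compound, the vehicle was 20% captisol or NMP/H₂O (1/1).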
A short description of data set [4]: Half life in iv dosed Sprague-Dawley rat. The class given is ADME, organism-based. The settings on record: in vivo. In outline: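 Half-life was measured in fasted male Sprague–Dawley rats and is the mean of 4 iv experiments. Depending on the compound, the vehicle was 20% captisol or NMP/H₂O (1/1).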
Data set [5] deals with T1, TGF-beta receptor type-1. Briefly: Inhibition of TGFBR1 transfected in human HepG2 cells after 24 hrs by plasminogen activator inhibitor-luciferase reporter gene assay. It counts as cell-based. On the technique in general: Reporter assays use an easily measured gene product as a stand-in for the process of interest.

A word on the Ki: it is the dissociation constant of the complex between target and ligand, obtained from inhibition or displacement. Read a low Ki as a stronger hold on the target. Consider `Cc1nc(-c2nc(NC(=O)C(C)C)[nH]c2-c2ccc3nccnc3c2)ccc1F`, for which the Ki at TGF-beta receptor type-1 [1] was > 28000 nM.

For orientation: IC50 means the concentration that gives 50% inhibition. As usually defined, the bioavailability is the share of a dose that reaches the circulation, judged against a reference dose that is usually intravenous. A lower bioavailability goes with little systemic uptake. Broadly, the half-life is the time in which the quantity being followed falls by half. The low end stands for rapid decline, the high end for slow decline. On to `Cc1nc(-c2nc(N)[nH]c2-c2ccc3nccnc3c2)ccc1F`, for which the IC50 in data set [2] was found to be 12500 nM; at TGF-beta receptor type-1 [5] it was 33.5 nM. In addition, on TGF-beta receptor type-1 [1], the Ki is 0.7 nM. This compound also came in with a bioavailability in data set [3] of 28%. Besides, in data set [4], the half-life is 0.6 h.

Broadly, the EC50 is the concentration giving half of the maximal effect. For `CC(=O)Nc1nc(-c2ccc(F)c(C)n2)c(-c2ccc3nccnc3c2)[nH]1`, the 50% effective concentration (EC50) in data set [2] was 14800 nM; on TGF-beta receptor type-1 [5], 180 nM. Also, the bioavailability in data set [3] came to 66%. The half-life in data set [4] was 7.8 h.

In the case of `CC(=O)N1CCN(c2nc(-c3ccc(F)c(C)n3)c(-c3ccc4ncnn4c3)[nH]2)CC1`, the EC50 was determined as 14200 nM in data set [2] and 1220 nM at TGF-beta receptor type-1 [5]. At TGF-beta receptor type-1 [1], the affinity corresponds to a Ki of 15.2 nM.

`CC(=O)Nc1nc(-c2ccc(F)c(C)n2)c(-c2ccc3ncnn3c2)[nH]1`: the concentration giving a half-maximal response (EC50) was determined as 28100 nM in data set [2] and 111 nM at TGF-beta receptor type-1 [5]. For the same compound, at TGF-beta receptor type-1 [1], the Ki came to 2.07 nM.

With `Cc1nc(-c2nc(N3CCN(S(C)(=O)=O)CC3)[nH]c2-c2ccc3ncnn3c2)ccc1F`, the values for the EC50 (in data set [2]; on TGF-beta receptor type-1 [5]) were 41200 nM and 414 nM, respectively. On TGF-beta receptor type-1 [1], this compound gave an inhibition constant Ki of 3 nM.

Regarding `COCCC(=O)Nc1nc(-c2ccc(F)c(C)n2)c(-c2ccc3nccnc3c2)[nH]1`, the EC50 came to 14800 nM in data set [2] and 148 nM at TGF-beta receptor type-1 [5]. The same compound displayed an inhibitory constant (Ki) on TGF-beta receptor type-1 [1] of 19 nM. The compound also showed a bioavailability in data set [3] of 41%. The half-life in data set [4] is 13.2 h.

As for `CCC(=O)Nc1nc(-c2ccc(F)c(C)n2)c(-c2ccc3nccnc3c2)[nH]1`, the EC50 in data set [2] amounted to 13500 nM; at TGF-beta receptor type-1 [5], 156 nM. Moreover, the Ki at TGF-beta receptor type-1 [1] worked out at 8.8 nM.

For the compound `Cc1nc(-c2nc(N3CCCCC3)[nH]c2-c2ccc3ncnn3c2)ccc1F`, the Ki at TGF-beta receptor type-1 [1] was found to be 53.2 nM.

For the compound `CC(=O)Nc1nc(-c2cccc(C)n2)c(-c2ccc3ncnn3c2)[nH]1`, the EC50 in data set [2] turned out to be 57800 nM; on TGF-beta receptor type-1 [5] it was 165 nM. At TGF-beta receptor type-1 [1], this compound displayed an inhibitory constant (Ki) of 2.95 nM. In data set [3], this compound yielded a bioavailability of 100%. The same compound gave a half-life in data set [4] of 7.1 h.

Turning to `Cc1cccc(-c2nc(N)sc2-c2ccc3nccnc3c2)n1`, the EC50 was found to be 22000 nM in data set [2] and 80 nM on TGF-beta receptor type-1 [5]. At TGF-beta receptor type-1 [1], this compound gave a Ki of 0.33 nM. Further, the bioavailability in data set [3] turned out to be 87%. Further, the half-life in data set [4] was 7.4 h.

Regarding `Cc1nc(-c2nc(N3CCN(C)CC3)[nH]c2-c2ccc3ncnn3c2)ccc1F`, the EC50 is 10900 nM in data set [2] and 344 nM on TGF-beta receptor type-1 [5]. This compound yielded an inhibitory constant (Ki) on TGF-beta receptor type-1 [1] of 16.4 nM.

On to `Cc1nc(-c2nc(N3CCOCC3)[nH]c2-c2ccc3ncnn3c2)ccc1F`, for which the concentration for a half-maximal effect (EC50) in data set [2] is 46300 nM; at TGF-beta receptor type-1 [5], 513 nM. Moreover, the affinity on TGF-beta receptor type-1 [1] corresponds to a Ki of 15 nM. The compound also displayed a bioavailability in data set [3] of 25%. This compound also showed a half-life in data set [4] of 0.4 h.

As to `COCC(=O)Nc1nc(-c2ccc(F)c(C)n2)c(-c2ccc3nccnc3c2)[nH]1`, the EC50 in data set [2] came to 15000 nM; on TGF-beta receptor type-1 [5], 61 nM. The compound also yielded a Ki on TGF-beta receptor type-1 [1] of 7.2 nM.
